Assay results reported in ChEMBL document CHEMBL1132257, “Apstatin analogue inhibitors of aminopeptidase P, a bradykinin-degrading enzyme” (J Med Chem, 1999).

Key:
Xaa-Pro aminopeptidase 1 [1] = target: T1, Xaa-Pro aminopeptidase 1 (Homo sapiens, UniProt Q9NQW7); assay: Inhibition against cytosolic Aminopeptidase P from human heart.
Summary of the method: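 Human heart homogenate in 0.1 M potassium phosphate pH 6.8: the 40000g supernatant, or enzyme partly purified on TNB-thiol agarose with dithiothreitol elution and exchange into Hepes. Assayed with 0.5 mM Arg-Pro-Pro, 0.1 M Hepes pH 8.0; arginine measured by fluorescence. IC50 by linear regression, 10 concentrations in triplicate.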

[2] = Inhibition against Aminopeptidase P from bovine.; format: single protein
Summary of the method: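 Source was bovine lung membrane-bound enzyme purified to homogeneity. Substrate 0.5 mM Arg-Pro-Pro, 0.1 M Hepes pH 8.0, with fluorimetric detection of released arginine. IC50 by linear regression of rate vs log [inhibitor] (linear part), using 10 concentrations near a preliminary estimate, in triplicate.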

[3] = Inhibition against Aminopeptidase P from Escherichia coli.
Summary of the method: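 Recombinant E. coli AP-P, preincubated with 0.73 mM MnCl2 (0.02 mM residual in assay). Hydrolysis of 0.5 mM Arg-Pro-Pro in 0.1 M Hepes pH 8.0 tracked by fluorescence of free arginine. IC50 by linear regression of rate vs log inhibitor concentration over 10 concentrations, triplicate each.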

Xaa-Pro aminopeptidase 1 [4] = target: T1, Xaa-Pro aminopeptidase 1; assay: Inhibition against Aminopeptidase P from human platelets.
Summary of the method: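 Enzyme from human platelets: washed in PBS with prostacyclin, freeze-thawed, sonicated; the 43000g 2 h supernatant was used. Substrate 0.5 mM Arg-Pro-Pro, 0.1 M Hepes pH 8.0, fluorimetric arginine read-out. IC50 from triplicate rates at 10 concentrations, by linear regression of rate vs log concentration.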

Xaa-Pro aminopeptidase 2 [5] = target: Xaa-Pro aminopeptidase 2 (Homo sapiens, UniProt O43895); assay: Inhibition against membrane bound human aminopeptidase P
Summary of the method: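 Partially purified membrane-bound AP-P from human or cynomolgus lung, released from microsomes by phosphatidylinositol-specific phospholipase C and then centrifuged. Triplicate rates at 10 inhibitor levels; IC50 by linear regression of the linear part of the rate vs log concentration plot.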

Xaa-Pro aminopeptidase 2 [6] = target: T2, Xaa-Pro aminopeptidase 2 (Rattus norvegicus, UniProt Q99MA2); assay: Activity against membrane bound rat aminopeptidase P
T2 sequence (Q99MA2 whole entry): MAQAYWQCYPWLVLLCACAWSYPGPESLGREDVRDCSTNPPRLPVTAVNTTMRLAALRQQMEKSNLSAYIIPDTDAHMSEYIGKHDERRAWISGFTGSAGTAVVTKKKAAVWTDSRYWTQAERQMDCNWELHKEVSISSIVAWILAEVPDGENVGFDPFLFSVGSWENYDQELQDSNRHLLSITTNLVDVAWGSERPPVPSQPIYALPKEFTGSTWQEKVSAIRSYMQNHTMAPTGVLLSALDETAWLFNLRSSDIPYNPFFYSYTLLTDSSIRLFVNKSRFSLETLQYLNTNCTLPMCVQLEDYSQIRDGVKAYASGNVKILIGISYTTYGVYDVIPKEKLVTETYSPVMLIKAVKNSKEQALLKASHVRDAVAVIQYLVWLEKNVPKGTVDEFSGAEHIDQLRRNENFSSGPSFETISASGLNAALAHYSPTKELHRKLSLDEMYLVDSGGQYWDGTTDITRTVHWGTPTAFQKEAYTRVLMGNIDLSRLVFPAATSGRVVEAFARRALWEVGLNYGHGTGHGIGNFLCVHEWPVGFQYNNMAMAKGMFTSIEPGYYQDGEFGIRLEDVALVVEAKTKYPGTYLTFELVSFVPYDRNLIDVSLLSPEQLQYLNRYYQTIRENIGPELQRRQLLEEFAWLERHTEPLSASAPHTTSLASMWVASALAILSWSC
Summary of the method: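 Membrane-bound AP-P purified to homogeneity from rat lung; 0.5 mM Arg-Pro-Pro substrate in 0.1 M Hepes, pH 8.0; free arginine release read by fluorescence. IC50 from 10 inhibitor concentrations around an approximate value, each in triplicate, by linear regression of the linear portion of rate vs log inhibitor concentration.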

T1 sequence (Q9NQW7 whole entry): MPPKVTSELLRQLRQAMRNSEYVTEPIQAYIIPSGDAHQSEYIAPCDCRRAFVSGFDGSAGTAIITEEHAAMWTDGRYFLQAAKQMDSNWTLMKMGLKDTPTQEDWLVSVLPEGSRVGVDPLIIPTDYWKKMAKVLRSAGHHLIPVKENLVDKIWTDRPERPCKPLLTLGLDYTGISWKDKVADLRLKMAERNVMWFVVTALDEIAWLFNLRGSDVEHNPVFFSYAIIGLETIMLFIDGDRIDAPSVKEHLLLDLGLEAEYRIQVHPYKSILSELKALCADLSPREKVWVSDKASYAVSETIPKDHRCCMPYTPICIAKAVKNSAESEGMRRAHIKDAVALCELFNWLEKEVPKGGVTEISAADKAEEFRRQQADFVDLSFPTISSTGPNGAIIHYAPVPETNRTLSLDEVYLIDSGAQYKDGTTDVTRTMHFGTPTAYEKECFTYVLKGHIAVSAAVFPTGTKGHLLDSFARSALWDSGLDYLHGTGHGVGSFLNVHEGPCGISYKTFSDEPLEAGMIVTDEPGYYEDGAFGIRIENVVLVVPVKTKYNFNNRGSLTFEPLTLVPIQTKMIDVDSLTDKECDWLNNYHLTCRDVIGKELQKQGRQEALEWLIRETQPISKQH
Chain of Xaa-Pro aminopeptidase 2 (Homo sapiens, UniProt O43895) (O43895 whole entry): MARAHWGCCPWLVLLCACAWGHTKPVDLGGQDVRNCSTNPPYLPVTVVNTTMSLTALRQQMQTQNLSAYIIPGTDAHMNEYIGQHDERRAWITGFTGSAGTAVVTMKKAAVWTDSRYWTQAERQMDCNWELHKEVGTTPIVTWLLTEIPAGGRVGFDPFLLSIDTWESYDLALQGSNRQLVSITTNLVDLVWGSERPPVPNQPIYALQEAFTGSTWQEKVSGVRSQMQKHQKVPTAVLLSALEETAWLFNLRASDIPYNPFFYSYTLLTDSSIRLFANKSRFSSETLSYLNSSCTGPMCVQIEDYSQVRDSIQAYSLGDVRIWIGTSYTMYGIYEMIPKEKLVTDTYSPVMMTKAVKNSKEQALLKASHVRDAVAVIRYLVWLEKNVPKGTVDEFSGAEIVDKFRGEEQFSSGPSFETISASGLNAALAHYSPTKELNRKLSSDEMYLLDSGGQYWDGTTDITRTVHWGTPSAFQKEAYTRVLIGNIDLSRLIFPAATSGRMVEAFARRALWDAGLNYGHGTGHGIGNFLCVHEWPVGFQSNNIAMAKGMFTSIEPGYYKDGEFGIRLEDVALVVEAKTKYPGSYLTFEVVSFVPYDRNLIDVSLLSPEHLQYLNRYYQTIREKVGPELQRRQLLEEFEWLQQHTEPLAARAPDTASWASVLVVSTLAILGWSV

| Structure (SMILES) | IC50 (Xaa-Pro aminopeptidase 1 [1]) | IC50 [2] | IC50 [3] | IC50 (Xaa-Pro aminopeptidase 1 [4]) | IC50 (Xaa-Pro aminopeptidase 2 [5]) | IC50 (Xaa-Pro aminopeptidase 2 [6]) |
| --- | --- | --- | --- | --- | --- | --- |
| C[C@H](NC(=O)[C@@H]1CCCN1C(=O)C1CCCCC1C(=O)NO)C(N)=O (stereo in doubt; 16) | > 5000 µM | > 5000 µM | 2000 µM |  |  |  |
| C[C@H](NC(=O)[C@@H]1CCCN1C(=O)C1CCCCC1C(=O)NO)C(N)=O (stereo in doubt; 14) | > 3000 µM | 50 µM | 130 µM |  |  |  |
| C[C@H](NC(=O)[C@@H]1CCCN1C(=O)[C@@H]1C[C@@H](O)CN1C(=O)[C@@H](O)[C@H](N)Cc1ccccc1)C(N)=O | > 2000 µM | > 2000 µM | 160 µM | > 2000 µM |  |  |
| C[C@H](NC(=O)[C@@H]1CCCN1C(=O)[C@@H]1CSCN1C(=O)[C@@H](O)[C@H](N)Cc1ccccc1)C(N)=O | 82 µM | 34 µM | 41 µM |  |  |  |
| C[C@H](NC(=O)[C@@H]1CCCN1C(=O)C1CCCC1S)C(N)=O (stereo in doubt; 13) | 53 µM | 300 µM | > 3000 µM |  | 390 µM | 150 µM |
| C[C@H](NC(=O)[C@@H]1CCCN1C(=O)C1CCCCC1C(=O)NO)C(N)=O (stereo in doubt; 15) | > 2000 µM | > 500 µM | > 2000 µM |  |  |  |

Now those with a lower IC50 (Xaa-Pro aminopeptidase 1 [1]), led by results:

| IC50 (Xaa-Pro aminopeptidase 1 [1]) | IC50 [2] | IC50 [3] | IC50 (Xaa-Pro aminopeptidase 1 [4]) | IC50 (Xaa-Pro aminopeptidase 2 [5]) | IC50 (Xaa-Pro aminopeptidase 2 [6]) | Structure (SMILES) |
| --- | --- | --- | --- | --- | --- | --- |
| 45 µM | 1300 µM | 16 µM | 250 µM |  |  | NC(=O)[C@@H]1CCCN1C(=O)[C@@H]1CCCN1C(=O)[C@@H](O)[C@H](N)Cc1ccccc1 |
| 6.3 µM | 10 µM |  |  | 29 µM | 3.4 µM | C[C@H](NC(=O)[C@@H]1CCCN1C(=O)C1CCCC1S)C(N)=O (stereo in doubt; 12) |
| 21 µM | 9.4 µM | 9 µM | 18 µM |  |  | C[C@H](NC(=O)[C@@H]1CCCN1C(=O)[C@@H]1CCCN1C(=O)[C@@H](O)[C@H](N)Cc1ccccc1)C(N)=O |
